Results reported in ChEMBL document CHEMBL4393719, “Tetrahydro-3-benzazepines with fluorinated side chains as NMDA and σ1 receptor antagonists: Synthesis, receptor affinity, selectivity and antiallodynic activity” (Eur J Med Chem, 2019).
Calls of active or inactive are those of the source.

Tests used:
[1] = Displacement of [3H] ifenprodil from GluN2B/GluN1a (unknown origin) expressed in mouse L(tk-) cell membranes incubated for 120 mins by scintillation counting method; design: species or system Homo sapiens
Outline: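 Membranes from mouse L(tk-) cells co-transfected with dexamethasone-inducible GluN1a/GluN2B (1:5), induced 24 h with 4 μM dexamethasone plus 4 μM ketamine.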

Mu-type opioid receptor [2] = molecular target: T1, Mu-type opioid receptor (Homo sapiens, UniProt P35372); assay: Displacement of [3H]DAMGO from human MOR expressed in CHO-K1 cells membranes after 60 mins by micro beta scintillation counting method; type: cell membranes
T1 sequence (P35372 whole entry): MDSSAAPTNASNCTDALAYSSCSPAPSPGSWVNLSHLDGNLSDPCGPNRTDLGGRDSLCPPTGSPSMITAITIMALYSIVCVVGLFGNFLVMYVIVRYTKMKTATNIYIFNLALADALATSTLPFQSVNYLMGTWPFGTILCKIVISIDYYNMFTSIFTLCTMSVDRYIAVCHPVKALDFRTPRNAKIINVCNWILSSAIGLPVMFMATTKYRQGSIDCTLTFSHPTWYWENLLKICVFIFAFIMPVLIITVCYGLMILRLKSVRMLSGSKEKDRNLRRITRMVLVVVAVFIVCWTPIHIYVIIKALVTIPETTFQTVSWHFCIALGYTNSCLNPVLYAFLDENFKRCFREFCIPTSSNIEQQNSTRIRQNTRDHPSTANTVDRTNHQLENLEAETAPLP
Outline: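 Human MOR in CHO-K1 membranes (20 µg) with 1 nM [3H]DAMGO in 50 mM Tris-HCl, 5 mM MgCl2, pH 7.4, 27 °C for 60 min. Test compound at five concentrations; 10 µM naloxone defines nonspecific binding. Filtered, washed thrice with ice-cold 10 mM Tris-HCl, counted by liquid scintillation.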

[3] = molecular target: Delta-type opioid receptor (Homo sapiens, UniProt P41143); assay: Inhibition of DOR (unknown origin)
Delta-type opioid receptor, sequence (P41143 whole entry): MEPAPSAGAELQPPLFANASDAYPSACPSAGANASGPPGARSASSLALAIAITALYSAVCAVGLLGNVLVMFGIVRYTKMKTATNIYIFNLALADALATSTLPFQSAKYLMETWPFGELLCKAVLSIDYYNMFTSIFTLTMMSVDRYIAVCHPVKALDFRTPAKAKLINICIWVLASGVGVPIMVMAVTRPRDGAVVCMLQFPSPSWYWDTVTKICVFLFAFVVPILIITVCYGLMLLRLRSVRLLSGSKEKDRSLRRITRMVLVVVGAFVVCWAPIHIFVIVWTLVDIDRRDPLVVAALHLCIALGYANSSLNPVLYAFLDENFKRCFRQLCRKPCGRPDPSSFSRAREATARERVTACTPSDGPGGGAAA

[4] = molecular target: Kappa-type opioid receptor (Homo sapiens, UniProt P41145); assay: Inhibition of KOR (unknown origin)
Kappa-type opioid receptor, sequence (P41145 whole entry): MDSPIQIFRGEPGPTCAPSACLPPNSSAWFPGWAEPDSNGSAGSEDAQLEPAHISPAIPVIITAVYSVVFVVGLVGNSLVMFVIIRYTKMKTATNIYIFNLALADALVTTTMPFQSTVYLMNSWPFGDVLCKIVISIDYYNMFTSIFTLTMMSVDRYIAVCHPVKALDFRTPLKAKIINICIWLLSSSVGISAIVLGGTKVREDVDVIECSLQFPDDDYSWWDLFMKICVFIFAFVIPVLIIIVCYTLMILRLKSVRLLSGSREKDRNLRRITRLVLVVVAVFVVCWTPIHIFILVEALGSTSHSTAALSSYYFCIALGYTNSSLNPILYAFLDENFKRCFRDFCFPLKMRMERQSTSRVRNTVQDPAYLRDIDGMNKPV

Mu-type opioid receptor [5] = molecular target: T1, Mu-type opioid receptor; assay: Agonist activity at MOR (unknown origin) by cAMP assay; type: functional
[6] = molecular target: Voltage-gated inwardly rectifying potassium channel KCNH2 (Homo sapiens, UniProt Q12809); assay: Inhibition of human ERG expressed in CHO cells at -80 mV holding potential by automated patch clamp electrophysiology assay; type: cell-based
Voltage-gated inwardly rectifying potassium channel KCNH2, sequence (Q12809 whole entry): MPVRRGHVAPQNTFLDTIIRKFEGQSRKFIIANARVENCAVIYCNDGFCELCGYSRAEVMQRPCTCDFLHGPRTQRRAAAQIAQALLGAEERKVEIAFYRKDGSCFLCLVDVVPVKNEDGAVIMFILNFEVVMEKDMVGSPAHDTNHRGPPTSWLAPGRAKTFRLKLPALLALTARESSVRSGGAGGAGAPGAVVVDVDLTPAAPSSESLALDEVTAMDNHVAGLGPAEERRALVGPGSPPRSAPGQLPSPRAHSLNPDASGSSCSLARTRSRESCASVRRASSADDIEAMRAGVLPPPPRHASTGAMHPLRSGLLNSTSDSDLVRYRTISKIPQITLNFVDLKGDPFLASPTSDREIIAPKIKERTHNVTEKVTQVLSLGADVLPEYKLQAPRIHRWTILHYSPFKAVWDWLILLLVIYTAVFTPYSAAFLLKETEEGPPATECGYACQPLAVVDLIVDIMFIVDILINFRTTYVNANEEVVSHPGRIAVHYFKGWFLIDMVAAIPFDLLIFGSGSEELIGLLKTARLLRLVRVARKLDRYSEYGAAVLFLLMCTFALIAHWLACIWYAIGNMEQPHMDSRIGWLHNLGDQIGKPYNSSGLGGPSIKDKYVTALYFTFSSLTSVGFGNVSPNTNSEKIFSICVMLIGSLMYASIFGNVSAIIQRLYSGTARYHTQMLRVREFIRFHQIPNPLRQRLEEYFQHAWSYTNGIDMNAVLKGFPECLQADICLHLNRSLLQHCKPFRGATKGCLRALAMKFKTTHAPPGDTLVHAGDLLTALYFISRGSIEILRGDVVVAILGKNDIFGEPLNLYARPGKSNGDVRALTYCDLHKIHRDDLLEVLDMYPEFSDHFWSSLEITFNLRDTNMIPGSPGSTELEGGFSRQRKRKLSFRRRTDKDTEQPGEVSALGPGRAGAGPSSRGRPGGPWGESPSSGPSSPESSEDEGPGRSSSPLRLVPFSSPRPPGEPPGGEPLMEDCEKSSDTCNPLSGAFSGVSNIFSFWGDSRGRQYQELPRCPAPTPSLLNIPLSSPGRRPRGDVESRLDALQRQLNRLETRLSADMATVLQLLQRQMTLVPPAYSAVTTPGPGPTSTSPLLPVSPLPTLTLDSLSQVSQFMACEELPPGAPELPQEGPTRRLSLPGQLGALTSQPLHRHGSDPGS

[7] = molecular target: Sodium-dependent serotonin transporter (Homo sapiens) (UniProt P31645); assay: Displacement of [3H]imipramine from human serotonin transporter at 1 uM after 30 mins by scintillation counting method relative to control
Sodium-dependent serotonin transporter (Homo sapiens), sequence (P31645 whole entry, looked up): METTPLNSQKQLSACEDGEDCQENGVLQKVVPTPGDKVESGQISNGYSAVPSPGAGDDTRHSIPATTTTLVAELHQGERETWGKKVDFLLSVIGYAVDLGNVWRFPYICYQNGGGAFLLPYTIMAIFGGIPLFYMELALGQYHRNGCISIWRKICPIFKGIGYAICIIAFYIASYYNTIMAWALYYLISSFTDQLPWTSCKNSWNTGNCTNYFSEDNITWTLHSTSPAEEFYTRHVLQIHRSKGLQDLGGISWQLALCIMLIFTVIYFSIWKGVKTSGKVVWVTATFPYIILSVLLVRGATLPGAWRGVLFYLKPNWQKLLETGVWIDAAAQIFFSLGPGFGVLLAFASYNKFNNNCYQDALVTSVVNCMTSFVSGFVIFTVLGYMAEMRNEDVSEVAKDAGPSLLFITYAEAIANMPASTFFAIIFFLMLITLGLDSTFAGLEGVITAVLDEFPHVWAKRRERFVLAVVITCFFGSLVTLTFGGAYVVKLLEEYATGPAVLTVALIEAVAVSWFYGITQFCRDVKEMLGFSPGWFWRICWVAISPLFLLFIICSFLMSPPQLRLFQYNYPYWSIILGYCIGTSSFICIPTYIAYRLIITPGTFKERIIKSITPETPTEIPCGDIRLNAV
Outline: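 Human SERT-enriched membranes (3.5 μg) incubated 30 min at 27 °C with 3 nM [3H]imipramine in Tris-HCl/120 mM NaCl/5 mM KCl pH 7.4, 0.1% DMSO; 200 μM imipramine for nonspecific binding. Compound at 1 μM; displacement after filtration.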

[8] = molecular target: Alpha-1A adrenergic receptor (Homo sapiens) (UniProt P35348); assay: Displacement of [3H]prazosin from human adrenergic alpha1A receptor at 1 uM after 90 mins by scintillation counting method relative to control
Alpha-1A adrenergic receptor (Homo sapiens), sequence (P35348 whole entry): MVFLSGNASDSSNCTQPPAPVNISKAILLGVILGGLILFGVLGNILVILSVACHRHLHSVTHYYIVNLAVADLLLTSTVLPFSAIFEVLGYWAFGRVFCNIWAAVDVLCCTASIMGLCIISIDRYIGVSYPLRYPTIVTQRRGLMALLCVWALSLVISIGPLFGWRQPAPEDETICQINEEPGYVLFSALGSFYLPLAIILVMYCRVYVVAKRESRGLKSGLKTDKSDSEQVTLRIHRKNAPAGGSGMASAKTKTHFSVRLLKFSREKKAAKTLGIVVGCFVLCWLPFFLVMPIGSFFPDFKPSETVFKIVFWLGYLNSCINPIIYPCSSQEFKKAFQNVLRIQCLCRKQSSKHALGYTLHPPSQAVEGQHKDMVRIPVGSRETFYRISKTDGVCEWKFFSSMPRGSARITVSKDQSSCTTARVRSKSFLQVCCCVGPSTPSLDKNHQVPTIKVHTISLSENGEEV
Outline: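 α1A adrenoceptor-enriched human membranes (10 µg), 0.2 nM [3H]prazosin in 50 mM HEPES, 5 mM MgCl2, 1 mM CaCl2, 0.2% BSA, pH 7.4; 90 min at 25 °C; 1 µM prazosin for nonspecific binding. Compound tested at 1 µM; bound ligand collected by filtration.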

[9] = molecular target: Histamine H1 receptor (Homo sapiens) (UniProt P35367); assay: Displacement of [3H]pyrilamine from human recombinant histamine H1 receptor at 1 uM after 90 mins by scintillation counting method relative to control
Histamine H1 receptor (Homo sapiens), sequence (P35367 whole entry): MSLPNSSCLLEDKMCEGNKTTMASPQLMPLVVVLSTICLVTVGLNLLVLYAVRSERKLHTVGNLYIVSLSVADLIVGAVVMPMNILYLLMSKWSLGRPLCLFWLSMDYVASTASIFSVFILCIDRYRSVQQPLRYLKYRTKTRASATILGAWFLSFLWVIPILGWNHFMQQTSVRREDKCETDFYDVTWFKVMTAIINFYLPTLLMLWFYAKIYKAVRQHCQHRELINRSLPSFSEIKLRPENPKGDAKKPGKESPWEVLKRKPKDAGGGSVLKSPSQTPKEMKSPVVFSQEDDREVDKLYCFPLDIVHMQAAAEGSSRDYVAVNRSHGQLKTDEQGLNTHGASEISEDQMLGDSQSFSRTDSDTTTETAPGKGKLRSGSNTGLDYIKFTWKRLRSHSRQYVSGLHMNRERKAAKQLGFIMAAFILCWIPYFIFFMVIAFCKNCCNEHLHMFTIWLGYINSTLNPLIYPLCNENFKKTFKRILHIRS
Outline: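 Human H1 receptor-enriched membranes (25 μg) with 2.4 nM [3H]pyrilamine in Na+/K+ phosphate buffer pH 7.4, 0.1% DMSO, 90 min, 25 °C; 10 μM triprolidine for nonspecific binding. Single 1 μM test concentration; filtration-based readout of displacement.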

[10] = Drug metabolism in human liver microsomes at 1 uM incubated for 1 hr in presence of NADPH by UPLC-MS analysis; type: ADME, Microsome; conditions: read-out: Drug metabolism
Outline: (§1)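 Liver microsomes, compound 1 µM, 37 °C for 1 h in 50 mM Na/K phosphate pH 7.4, 3 mM MgCl2, NADPH-regenerating system, CYP 0.3 nmol/mL. Aliquots at 0, 10, 20, 40, 60 min quenched with cold acetonitrile, supernatants by UPLC-MS/MS; % parent remaining at end reported. Terfenadine as positive control.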

[11] = Drug metabolism in mouse liver microsomes at 1 uM incubated for 1 hr in presence of NADPH by UPLC-MS analysis; type: ADME, Microsome; conditions: read-out: Drug metabolism; outline: as §1
CYP2D6 = CYP2D6 (Homo sapiens, UniProt P10635); assay: Inhibition of recombinant human CYP2D6 at 1 uM by fluorescence probe substrate-based flurometric analysis; type: ADME
CYP2D6, sequence (P10635 whole entry): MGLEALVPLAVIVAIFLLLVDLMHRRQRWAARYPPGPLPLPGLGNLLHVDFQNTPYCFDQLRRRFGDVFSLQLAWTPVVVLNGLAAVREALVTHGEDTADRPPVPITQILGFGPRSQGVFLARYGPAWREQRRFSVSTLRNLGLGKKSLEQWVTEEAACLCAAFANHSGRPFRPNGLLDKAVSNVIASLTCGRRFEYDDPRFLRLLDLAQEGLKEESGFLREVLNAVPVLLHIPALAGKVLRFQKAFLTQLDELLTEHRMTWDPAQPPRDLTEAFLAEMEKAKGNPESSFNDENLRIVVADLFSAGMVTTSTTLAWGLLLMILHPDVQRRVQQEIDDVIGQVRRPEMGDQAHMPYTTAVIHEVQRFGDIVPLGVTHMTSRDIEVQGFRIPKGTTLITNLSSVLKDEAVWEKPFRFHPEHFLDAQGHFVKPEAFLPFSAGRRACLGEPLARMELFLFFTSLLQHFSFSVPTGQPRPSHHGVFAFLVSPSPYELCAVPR

Mus musculus [12] = assay: Antiallodynic activity in CD-1 mouse model of capsaicin-induced mechanical allodynia assessed as increase in paw withdrawal threshold at 8 mg/kg, sc administered 30 mins before capsaicin addition and measured after 15 mins by von-Frey test; type: functional, organism-based
Outline: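 Female CD-1 mice given compound or HPMC vehicle sc 30 min before intraplantar capsaicin (1 µg in 20 µL, 1% DMSO). 15 min later, electronic von Frey punctate stimulus (0.5 g) at least 5 mm from injection site; paw withdrawal latency, three trials 30 s apart, 50 s cutoff. % antiallodynic effect = [(LTD−LTS)/(CT−LTS)]×100; 6-8 mice per group, ANOVA with Bonferroni.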

Mus musculus [13] = assay: Antiallodynic activity in CD-1 mouse model of capsaicin-induced mechanical allodynia assessed as increase in paw withdrawal threshold at 16 mg/kg, sc administered 30 mins before capsaicin addition and measured after 15 mins in presence of sigma1 receptor agonist PRE-084 by von-Frey test; type: functional, organism-based
Outline: (§2)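 Female CD-1 mice pretreated sc with σ1 agonist PRE-084 (32 mg/kg) 5 min before sc test compound; 30 min later capsaicin 1 µg intraplantar. After 15 min, 0.5 g electronic von Frey stimulus on secondary hyperalgesia area; withdrawal latency averaged over three trials, 50 s cutoff. Effect as % antiallodynia versus HPMC-treated; 6-8 animals, one-way ANOVA plus Bonferroni.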

Mus musculus [14] = assay: Antiallodynic activity in CD-1 mouse model of capsaicin-induced mechanical allodynia assessed as increase in paw withdrawal threshold at 32 mg/kg, sc administered 30 mins before capsaicin addition and measured after 15 mins in presence of sigma1 receptor agonist PRE-084 by von-Frey test; type: functional, organism-based; outline: as §2
HepG2 = assay: Cytotoxicity against human HepG2 assessed as reduction in cell viability at 1 to 100 uM after 20 hrs by neutral red uptake assay; type: cell-based; conditions: hepg2, 20 h
Outline: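 HepG2 seeded 3 x 10^4/well, 24 h, then 20 h serum-free exposure at 1, 10 or 100 µM. Neutral red 50 µg/mL for 3 h, washed, dye extracted with 50% ethanol/1% acetic acid, OD 550 nm. IC50 assigned as lowest concentration reaching ≥50% cytotoxicity against untreated cells; n = 4 (duplicate, two assays).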

[15] = molecular target: Sodium-dependent dopamine transporter (Homo sapiens) (UniProt Q01959); assay: Displacement of [3H]GBR12935 from human DAT at 1 uM after 120 mins by scintillation counting method relative to control
Sodium-dependent dopamine transporter (Homo sapiens), sequence (Q01959 whole entry): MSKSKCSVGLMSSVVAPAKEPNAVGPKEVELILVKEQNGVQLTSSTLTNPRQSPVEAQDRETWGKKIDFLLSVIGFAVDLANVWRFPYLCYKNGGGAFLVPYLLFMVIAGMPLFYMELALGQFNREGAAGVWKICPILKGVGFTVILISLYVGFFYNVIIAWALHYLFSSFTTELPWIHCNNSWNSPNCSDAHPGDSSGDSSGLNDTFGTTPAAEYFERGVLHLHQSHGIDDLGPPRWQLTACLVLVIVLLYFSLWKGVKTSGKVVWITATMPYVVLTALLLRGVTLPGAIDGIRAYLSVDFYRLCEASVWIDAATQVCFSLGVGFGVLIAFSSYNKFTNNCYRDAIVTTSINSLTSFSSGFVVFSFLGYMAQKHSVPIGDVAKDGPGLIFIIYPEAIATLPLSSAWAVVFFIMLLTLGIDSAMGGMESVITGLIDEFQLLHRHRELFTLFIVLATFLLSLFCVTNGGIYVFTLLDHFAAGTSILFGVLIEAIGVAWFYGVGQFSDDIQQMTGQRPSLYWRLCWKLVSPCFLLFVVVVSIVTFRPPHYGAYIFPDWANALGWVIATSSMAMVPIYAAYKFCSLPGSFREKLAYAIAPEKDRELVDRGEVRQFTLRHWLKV
Outline: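 DAT-enriched human membranes (5 µg), 2 nM [3H]GBR12935 in 50 mM Tris-HCl/100 mM NaCl pH 7.4, 0.1% DMSO, 120 min at 4 °C; 10 µM GBR12909 for nonspecific binding. Compound at 1 µM; displacement measured after filtration.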

[16] = Stability of compound in aqueous HCl solution at pH 2 after 24 hrs by HPLC analysis; type: physicochemical; conditions: buffer, pH 2, 24 h
Outline: (§3)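 Compound (25 μL of 10 mM DMSO stock) added to 1 mL aqueous buffered solution, pH 2 or pH 7.4, stirred 24 h at room temperature, analyzed by HPLC-MS; deemed stable if peak area remained 95–105%.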

[17] = Stability of compound in phosphate buffer at pH 7.4 after 24 hrs by HPLC analysis; type: physicochemical; conditions: pH 7.4, 24 h; outline: as §3

Ki (Mu-type opioid receptor [2]): > 1000 nM
Ki [3]: > 1000 nM
Ki [4]: > 1000 nM
EC50 (Mu-type opioid receptor [5]): > 10000 nM
inhibition [7]: < 50%
inhibition [8]: < 50%
inhibition [9]: < 50%
metabolised at 1 h, 1 µM [10]: 100%
metabolised at 1 h, 1 µM [11]: 100%
inhibition at 1 µM (CYP2D6): 55%
inhibition [15]: < 50%
Stability [16]: Stable
Stability [17]: Stable
Structure (SMILES): COc1ccc2c(c1)CCN(CCC(F)Cc1ccccc1)CC2 (centres undefined)
Ki [1]: 120 nM
IC50 [6]: 553 nM
Activity (Mus musculus [12]): Active
Activity (Mus musculus [13]): inactive
Activity (Mus musculus [14]): Active
Activity (HepG2): Toxic
